Reference: ChEMBL document CHEMBL1127024, “Synthetic and computer-assisted analysis of the structural requirements for selective, high-affinity ligand binding to diazepam-insensitive benzodiazepine receptors” (J Med Chem, 1993)

Assays:
Type in all cases: protein-complex assay
[1] = molecular target: GABA-A receptor; anion channel; assay: Binding affinity for Diazepam insensitive (DI) isoform of the benzodiazepine (Bz) binding site on GABAA receptors
Outline: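 Adult male Sprague-Dawley rat cerebellar membranes (~100 µg; homogenised in 50 mM Tris-citrate pH 7.8, washed by repeated 20000g spins at 4 °C). Incubated 60 min at 0-4 °C, GF/B filtration, scintillation counting. Duplicate assays; Ki.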

[2] = molecular target: GABA-A receptor; anion channel; assay: Binding affinity for Diazepam sensitive (DS) isoform of the benzodiazepine (Bz) binding site on GABAA receptors
[3] = molecular target: GABA-A receptor; anion channel (Rattus norvegicus) (UniProt O09028+P15431+P18506+P18508+P19969+P20236+P23574+P23576+P28471+P28473+P30191+P62813+P63079+P63138+Q91ZM7+Q9ES14); assay: Ratio of binding affinity against DI Bz receptor to that of DS Bz receptor

Structure (SMILES)	Ki [1] [nM]	Ki [2] [nM]	Ratio [3]
O=C(OC1CCCCC1)c1ncn2c1C1CCCN1C(=O)c1cc(Cl)ccc1-2 (centres undefined)	165	391	0.42
CC(C)OC(=O)c1ncn2c1CN(C)C(=O)c1cc(Cl)ccc1-2	–	–	0.8
CCCOC(=O)c1ncn2c1CN(C)C(=O)c1sccc1-2	–	–	27
CCc1cccc2c1C(=O)N1CCCC1c1c(C(=O)OC(C)(C)C)ncn1-2 (centres undefined)	164	1	164
CCOC(=O)c1ncn2c1CN(C)C(=O)c1c(Cl)cccc1-2 [SARMAZENIL]	20	0.2	100
CCOC(=O)c1ncn2c1C1CCN1C(=O)c1c(Cl)cccc1-2 (centres undefined)	34	0.2	170
CN1Cc2c(C(=O)OCCC(C)(C)C)ncn2-c2ccc(Cl)cc2C1=O	> 1000	–	–
CN1Cc2c(C(=O)OCC3CC3)ncn2-c2ccc(Cl)cc2C1=O	–	–	4.1
CC(C)(C)OC(=O)c1ncn2c1C1CCCN1C(=O)c1c-2ccc(F)c1Cl (centres undefined)	23.6	1	24
Cc1noc(-c2ncn3c2CN(Cc2ccccc2)C(=O)c2ccccc2-3)n1	> 10000	907	–
CN1Cc2c(C(=O)OCC(C)(C)C)ncn2-c2ccc(Cl)cc2C1=O	–	–	0.67
CCOC(=O)c1ncn2c1CN(Cc1ccccc1)C(=O)c1c(Cl)cccc1-2	20.2	0.4	51
CCOC(=O)c1ncn2c1CN(Cc1ccccc1)C(=O)c1cc(Cl)ccc1-2	10.9	13.7	0.8
CN1Cc2c(C(=O)OC(C)(C)C)ncn2-c2ccc(Cl)cc2C1=O	–	–	0.4
CC(C)(C)OC(=O)c1ncn2c1C1CCCN1C(=O)c1cc(Cl)ccc1-2 (centres undefined)	26.8	65.2	0.4
CCOC(=O)c1ncn2c1C1CCCN1C(=O)c1cc(Cl)ccc1-2 (centres undefined)	–	–	0.7
CCCOC(=O)c1ncn2c1CN=C(c1ccccc1Cl)c1cc(Cl)ccc1-2	1020	1.9	539
COc1cccc2c1C(=O)N1CCCC1c1c(C(=O)OC(C)(C)C)ncn1-2 (centres undefined)	259	5.1	51
CCC(CC)OC(=O)c1ncn2c1CN(C)C(=O)c1cc(Cl)ccc1-2	–	–	4.6
Cc1nnc2n1-c1ccc(Cl)cc1C(c1ccccc1Cl)=NC2 [TRIAZOLAM]	2090	0.8	2610
CCOC(=O)c1ncn2c1CN(C)C(=O)c1cccc(Cl)c1-2	> 10000	> 1000	–
Cc1noc(-c2ncn3c2CN(Cc2ccccc2)C(=O)c2cc(Cl)ccc2-3)n1	115	88.4	1.3

Structure (SMILES)	Ki [1] [nM]	Ki [2] [nM]	Ratio [3]
CCOC(=O)c1ncn2c1CN(C)C(=O)c1ccc(Cl)cc1-2	> 10000	> 1000	–
COC(=O)c1ncn2c1CN(C)C(=O)c1cc(F)ccc1-2 [FLUMAZENIL METHYLESTER]	239	3.1	77
CCCOC(=O)c1ncn2c1CN(C)C(=O)c1cc(Cl)ccc1-2	–	–	1.3
CN1Cc2c(C(=O)OC(C)(C)C)ncn2-c2ccsc2C1=O	–	–	13
CCOC(=O)c1ncn2c1CN(C)C(=O)c1ccccc1-2	–	–	165
CCCOC(=O)c1nc(C)n2c1CN=C(c1ccccc1Cl)c1cc(Cl)ccc1-2	–	2.2	–
CC(C)(C)OC(=O)c1ncn2c1C1CCN1C(=O)c1cc(F)ccc1-2 (centres undefined)	16.9	1.8	9
C=CCN1Cc2c(C(=O)OCC)ncn2-c2ccccc2C1=O	1130	39.2	29
CCOC(=O)c1ncn2c1C1CCCN1C(=O)c1c(Cl)cccc1-2 (centres undefined)	68.8	0.2	344
CCOC(=O)c1ncn2c1CN(C)C(=O)c1c(F)cccc1-2	102	0.8	128
O=C(OCC1CC1)c1ncn2c1C1CCN1C(=O)c1c(Cl)cccc1-2 (centres undefined)	55	0.1	554
CC(C)(C)OC(=O)c1ncn2c1C1CCN1C(=O)c1c(Cl)cccc1-2 (centres undefined)	–	1.1	14
CCOC(=O)c1ncn2c1[C@@H]1CCCN1C(=O)c1ccccc1-2	–	–	50
CC(C)(C)OC(=O)c1ncn2c1C1CCCN1C(=O)c1c(Br)cccc1-2 (centres undefined)	10	0.5	20
Cc1noc(-c2ncn3c2CN(Cc2ccccc2)C(=O)c2c(Cl)cccc2-3)n1	–	7.5	101
Cc1nnc(-c2ncn3c2CN(Cc2ccccc2)C(=O)c2ccccc2-3)o1	> 10000	1210	–
CCOC(=O)c1ncn2c1[C@H]1CCCN1C(=O)c1ccccc1-2	> 1000	> 100	–
O=C(OCC1CC1)c1ncn2c1C1CCCN1C(=O)c1cc(Cl)ccc1-2 (centres undefined)	81	378	0.22
CN1Cc2c(C(=O)OC(C)(C)C)ncn2-c2ccccc2C1=O	–	–	19.2
COC(=O)c1ncn2c1CN(C)C(=O)c1sccc1-2	–	–	58
CCOC(=O)c1ncn2c1CN(Cc1ccccc1)C(=O)c1ccccc1-2	112	1.5	75
COC(=O)c1ncn2c1CN(C)C(=O)c1ccccc1-2	1410	–	224
